Holding throughout (assay type): functional
Assay [1] has as its system Mus musculus. Briefly: Activity was evaluated in C57BL/10 mice by Morris water Maze test and mean latency for TRH was reported at 0.3 mg/Kg i.p. dosage. The essentials: (§1)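 Male C57BL/10 mice (17–21 g, housed 10 per group, food and water ad libitum). Drug in saline or 5% acacia, 10 mL/kg, given ip 30 min before the first of four trials to find a hidden submerged platform. Score was each mouse's mean total latency over the four trials; group mean ± SEM. Vehicle group included. Analysis: one-way ANOVA, then Dunnett t-test versus vehicle, p < 0.05.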

The subject of assay [2] is Mus musculus. Briefly: Activity was evaluated in C57BL/10 mice by Morris water Maze test and mean latency for TRH was reported at 0.01 mg/Kg i.p. dosage. In a few lines: as §1
For assay [3], the system named is Mus musculus. Briefly: Activity was evaluated in C57BL/10 mice by Morris water Maze test and mean latency for TRH was reported at 0.1 mg/Kg i.p. dosage. The essentials:
as §1

Assay [4] deals with Mus musculus. Briefly: Activity was evaluated in C57BL/10 mice by Morris water Maze test and mean latency for TRH was reported at 0.03 mg/Kg i.p. dosage. In a few lines: as §1
The test system of assay [5] is Mus musculus. Briefly: Activity was evaluated in C57BL/10 mice by Morris water Maze test and mean latency for TRH was reported at 0.00003 mg/Kg p.o. dosage. In a few lines:
(§2)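 Spatial water-maze task in male C57BL/10 mice (17–21 g, group-housed, ad libitum food and water). Oral dosing (saline or 5% acacia vehicle, 10 mL/kg) 30 min before four trials locating a submerged platform. Latency recorded per trial; the mean total over the four trials was the animal's score, reported as mean ± SEM. Vehicle controls included. Groups compared with vehicle by one-way ANOVA and Dunnett t-test (p < 0.05).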

The subject of assay [6] is Mus musculus. Briefly: Activity was evaluated in C57BL/10 mice by Morris water Maze test and mean latency for TRH was reported at 0.00003 mg/Kg i.p. dosage. In a few lines: as §1
Assay [7] deals with Mus musculus. Briefly: Activity was evaluated in C57BL/10 mice by Morris water Maze test and mean latency for TRH was reported at 3 mg/Kg i.p. dosage. The essentials: as §1
The subject of assay [8] is Mus musculus. Briefly: Activity was evaluated in C57BL/10 mice by Morris water Maze test and mean latency for TRH was reported at 0.003 mg/Kg i.p. dosage. The essentials: as §1
For assay [9], the system named is Mus musculus. Briefly: Activity was evaluated in C57BL/10 mice by Morris water Maze test and mean latency for TRH was reported at 0.0003 mg/Kg i.p. dosage. The essentials: as §1
Assay [10] relates to Mus musculus. Briefly: Activity was evaluated in C57BL/10 mice by Morris water Maze test and mean latency for TRH was reported at 0.03 mg/Kg p.o. dosage. In a few lines: as §2
In assay [11] the test system is Mus musculus. Briefly: Activity was evaluated in C57BL/10 mice by Morris water Maze test and mean latency for TRH was reported at 0.0003 mg/Kg p.o. dosage. In a few lines: as §2
The test system of assay [12] is Mus musculus. Briefly: Activity was evaluated in C57BL/10 mice by Morris water Maze test and mean latency for TRH was reported at 0.003 mg/Kg p.o. dosage. In a few lines: as §2
Assay [13] deals with Mus musculus. Briefly: Activity was evaluated in C57BL/10 mice by Morris water Maze test and mean latency for TRH was reported at 1.0 mg/Kg i.p. dosage. The essentials: as §1
Assay [14] deals with Mus musculus. Briefly: Activity was evaluated in C57BL/10 mice by Morris water Maze test and mean latency for TRH was reported at 0.001 mg/Kg i.p. dosage. In a few lines: as §1
Assay [15] relates to Mus musculus. Briefly: Activity was evaluated in C57BL/10 mice by Morris water Maze test and mean latency for TRH was reported at 3.0 mg/Kg i.p. dosage. The essentials:
as §1

For assay [16], the system named is Mus musculus. Briefly: Activity was evaluated in C57BL/10 mice by Morris water Maze test and mean latency for TRH was reported at 10.0 mg/Kg i.p. dosage. The essentials:
as §1

In assay [17] the test system is Mus musculus. Briefly: Activity was evaluated in C57BL/10 mice by Morris water Maze test and mean latency for TRH was reported at 0.01 mg/Kg p.o. dosage. The essentials: as §2
The subject of assay [18] is Mus musculus. Briefly: Activity was evaluated in C57BL/10 mice by Morris water Maze test and mean latency for TRH was reported at 0.1 mg/Kg p.o. dosage. In a few lines: as §2
Assay [19] deals with Mus musculus. Briefly: Activity was evaluated in C57BL/10 mice by Morris water Maze test and mean latency for TRH was reported at 0.3 mg/Kg p.o. dosage. The essentials:
as §2

The test system of assay [20] is Mus musculus. Briefly: Activity was evaluated in C57BL/10 mice by Morris water Maze test and mean latency for TRH was reported at 3 mg/Kg p.o. dosage. The essentials: as §2

With `C[C@H]1C[C@@H](CC(N)=O)C[C@@H](C[C@@H]2CCC(=O)N2)C1`, the Mean latency in the assay with Mus musculus [1] is listed as 43.13 s; in the assay on Mus musculus [2], 42.77 s; with Mus musculus [3] it was 30.08 s; with Mus musculus [4] it was 37.86 s.
Take `NC(=O)C[C@@H]1C[C@H](Cc2c[nH]cn2)C[C@H](C[C@@H]2CCC(=O)N2Cc2ccccc2)C1`: the Mean latency is recorded as 17.62 s in the assay with Mus musculus [1]; 46.67 s in the assay with Mus musculus [5]; 62.15 s in the assay on Mus musculus [6]; 31.62 s in the assay on Mus musculus [7]; 22.24 s in the assay with Mus musculus [8]; 33.29 s in the assay on Mus musculus [9]. Moreover, the Mean latency in the assay on Mus musculus [10] stood at 21.1 s; with Mus musculus [11] it was 30.9 s; with Mus musculus [4], 15.65 s; in the assay on Mus musculus [12], 35.23 s.
As to `NC(=O)C[C@@H]1C[C@H](Cc2c[nH]cn2)C[C@H](C[C@@H]2CCC(=O)N2)C1`, the Mean latency turned out to be 25.23 s in the assay on Mus musculus [13], 47.62 s in the assay on Mus musculus [14], 38.72 s in the assay with Mus musculus [2] and 45.06 s with Mus musculus [3].
As to `NC(=O)[C@@H]1CCCN1C(=O)[C@H](Cc1c[nH]cn1)NC(=O)[C@@H]1CCC(=O)N1` [PROTIRELIN], the Mean latency was determined as 33.57 s in the assay on Mus musculus [15]; 20.85 s with Mus musculus [1]; 28.87 s in the assay on Mus musculus [13]; 50.59 s in the assay with Mus musculus [14]; 43.08 s with Mus musculus [8]; 37.97 s with Mus musculus [2]. The Mean latency was 25.76 s with Mus musculus [3], 46 s in the assay on Mus musculus [16] and 32.69 s in the assay on Mus musculus [4].
With `C[C@H]1C[C@@H](CC(N)=O)C[C@@H](C[C@@H]2CCC(=O)N2Cc2ccccc2)C1`, the Mean latency in the assay with Mus musculus [17] was determined as 35.88 s; with Mus musculus [18] it was 24.55 s; in the assay with Mus musculus [14] it was 47.48 s; in the assay with Mus musculus [8], 36.26 s; with Mus musculus [2] it was 22.15 s; in the assay on Mus musculus [3], 26.87 s. Further, the Mean latency with Mus musculus [10] came out at 32.87 s; in the assay with Mus musculus [4] it was 26.49 s; in the assay with Mus musculus [19] it was 46.53 s; with Mus musculus [12], 42.2 s.
With `NC(=O)C[C@@H]1C[C@@H](Cc2c[nH]cn2)C[C@H](C[C@@H]2CCC(=O)N2Cc2ccccc2)C1`, the Mean latency in the assay on Mus musculus [5] is given as 51.7 s; in the assay with Mus musculus [20], 43.72 s; in the assay with Mus musculus [10] it was 28.87 s; in the assay on Mus musculus [11], 42.81 s; with Mus musculus [19], 27.59 s; in the assay with Mus musculus [12] it was 37.01 s.
On to `NC(=O)C[C@@H]1C[C@@H](Cc2c[nH]cn2)C[C@H](C[C@@H]2CCC(=O)N2)C1`, for which the Mean latency with Mus musculus [13] was 24.19 s; in the assay on Mus musculus [2] it was 57.12 s; in the assay with Mus musculus [3], 46.09 s.

Source of the values: ChEMBL document CHEMBL1128483, “Peptide mimetics of thyrotropin-releasing hormone based on a cyclohexane framework: design, synthesis, and cognition-enhancing properties” (1995).
